Experiments:
[1] = molecular target: Cystic fibrosis transmembrane conductance regulator (Homo sapiens, UniProt P13569, F508DEL); assay: (§1) Activity of human CFTR F508 deletion mutant expressed in FRT cells assessed as potentiation of genistein-induced iodine ion influx after 24 hrs by YFP-H148Q/I152L fluorescent quenching assay; assay type: cell-based
Outline: (§2)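 FRT cells co-expressing human ΔF508-CFTR and the iodide-sensitive YFP-H148Q/I152L sensor were incubated 24 h with each compound. Iodide influx, used as a chloride surrogate, was then read from the kinetics of YFP quenching after iodide addition, with cells stimulated by a cAMP agonist plus genistein. Corrector activity was derived from influx versus concentration data.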

[2] = molecular target: Cystic fibrosis transmembrane conductance regulator (Homo sapiens, UniProt P13569); assay: as §1; assay type: cell-based; conditions: frt; outline: as §2
Cystic fibrosis transmembrane conductance regulator (Homo sapiens, UniProt P13569), sequence (P13569 as listed by the source): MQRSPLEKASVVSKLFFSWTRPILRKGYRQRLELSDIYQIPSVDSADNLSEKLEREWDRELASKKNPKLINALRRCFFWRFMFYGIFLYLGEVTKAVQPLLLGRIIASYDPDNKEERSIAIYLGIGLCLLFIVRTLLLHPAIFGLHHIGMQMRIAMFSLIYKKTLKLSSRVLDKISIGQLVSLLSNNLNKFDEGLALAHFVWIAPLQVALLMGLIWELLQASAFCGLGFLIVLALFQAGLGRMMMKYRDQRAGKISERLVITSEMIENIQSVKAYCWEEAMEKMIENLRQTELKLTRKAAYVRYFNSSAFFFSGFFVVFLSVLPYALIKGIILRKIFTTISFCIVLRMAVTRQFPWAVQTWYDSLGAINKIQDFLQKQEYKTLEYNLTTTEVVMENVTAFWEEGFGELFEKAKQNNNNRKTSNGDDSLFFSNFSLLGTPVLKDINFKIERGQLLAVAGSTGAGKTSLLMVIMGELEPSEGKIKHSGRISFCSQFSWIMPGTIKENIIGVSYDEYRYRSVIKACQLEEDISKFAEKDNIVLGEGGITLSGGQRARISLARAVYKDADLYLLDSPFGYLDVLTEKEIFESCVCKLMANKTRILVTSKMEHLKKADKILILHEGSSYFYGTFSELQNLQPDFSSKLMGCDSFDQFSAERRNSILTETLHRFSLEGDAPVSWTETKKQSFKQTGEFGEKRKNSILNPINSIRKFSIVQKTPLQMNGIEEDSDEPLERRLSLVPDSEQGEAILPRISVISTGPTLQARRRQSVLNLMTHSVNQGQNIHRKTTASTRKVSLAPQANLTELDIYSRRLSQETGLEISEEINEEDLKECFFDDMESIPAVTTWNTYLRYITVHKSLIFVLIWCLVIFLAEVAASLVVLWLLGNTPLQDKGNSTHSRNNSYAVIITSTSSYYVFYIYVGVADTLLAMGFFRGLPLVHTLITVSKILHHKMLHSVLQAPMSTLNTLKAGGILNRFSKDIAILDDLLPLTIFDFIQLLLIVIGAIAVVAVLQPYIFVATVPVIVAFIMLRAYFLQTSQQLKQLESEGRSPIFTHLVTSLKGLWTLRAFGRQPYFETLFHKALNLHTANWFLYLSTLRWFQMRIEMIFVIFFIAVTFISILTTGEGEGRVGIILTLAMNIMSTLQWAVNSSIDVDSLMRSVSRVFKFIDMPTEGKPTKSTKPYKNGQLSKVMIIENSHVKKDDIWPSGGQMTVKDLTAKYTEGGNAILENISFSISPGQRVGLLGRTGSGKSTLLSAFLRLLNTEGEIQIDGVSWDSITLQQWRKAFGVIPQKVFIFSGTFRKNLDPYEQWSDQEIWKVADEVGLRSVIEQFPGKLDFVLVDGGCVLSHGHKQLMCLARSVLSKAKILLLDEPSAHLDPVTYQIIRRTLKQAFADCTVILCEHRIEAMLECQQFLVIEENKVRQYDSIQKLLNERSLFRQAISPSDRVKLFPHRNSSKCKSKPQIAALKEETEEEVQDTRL

Cystic fibrosis transmembrane conductance regulator (Homo sapiens, UniProt P13569, F508DEL), sequence (P13569 as listed by the source): as above

EC50 [1]	EC50 [2]	SMILES
660 nM		COc1ccc(Cl)cc1Nc1nnc(-c2csc(NC(=O)C(C)(C)C)n2)o1
	Not Active	COc1ccc(Cl)cc1Nc1nnc(-c2csc(NC(=O)C(C)(C)C)n2)s1
590 nM		COc1ccc(Cl)cc1Nc1nc(-c2nnc(NC(=O)C(C)(C)C)o2)cs1
	Not Active	COc1ccc(Cl)cc1Nc1nc(C)c(-c2csc(NC(=O)C(C)(C)C)n2)s1

Further lines, the compound ahead of its results:

SMILES	EC50 [1]	EC50 [2]
COc1ccc(Cl)cc1Nc1nc(-c2sc(NC(=O)C(C)(C)C)nc2C)cs1	870 nM	
COc1ccc(Cl)cc1-n1cc(-c2sc(NC(=O)C(C)(C)C)nc2C)[nH]c1=O		Not Active
COc1ccc(Cl)cc1Nc1ncc(-c2sc(NC(=O)C(C)(C)C)nc2C)o1	740 nM	
